Experimental data pooled from the literature.
Lines come from different studies, so protocols differ.
Target: Aurora kinase A (AURKA, Homo sapiens, UniProt O14965)
One construct used (O14965 1-403): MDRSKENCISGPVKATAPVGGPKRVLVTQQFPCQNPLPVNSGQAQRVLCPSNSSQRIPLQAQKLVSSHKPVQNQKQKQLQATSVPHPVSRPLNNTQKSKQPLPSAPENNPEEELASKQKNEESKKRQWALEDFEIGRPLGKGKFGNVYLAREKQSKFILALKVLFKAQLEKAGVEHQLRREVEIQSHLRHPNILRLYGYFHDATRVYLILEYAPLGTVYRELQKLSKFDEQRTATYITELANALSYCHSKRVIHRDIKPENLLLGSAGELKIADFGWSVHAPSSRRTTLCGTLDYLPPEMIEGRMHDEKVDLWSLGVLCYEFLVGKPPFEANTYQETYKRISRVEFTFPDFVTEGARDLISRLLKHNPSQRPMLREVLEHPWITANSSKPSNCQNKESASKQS

| SMILES | read-out | method | concentration | remaining binding |
| --- | --- | --- | --- | --- |
| Cc1cnc(Nc2ccc(C(=O)N3CCC(N4CCCC4)CC3)cc2)nc1-c1cc2ccccc2s1 | binding | competition with immobilised ligand | 1 µM | 2% |
| CNC(=O)[C@@H]1CC[C@@H](n2c(-c3ccc4cnccc4c3)nc3ccc(C(=O)NCc4cccc(C(N)=O)c4)cc32)C1 | binding | competition with immobilised ligand | 1 µM | 100% |
| c1cnn2ncc(-c3ccnc(N4CCC45COC5)n3)c2c1 | binding |  | 1 µM | 90% |
| COCCOc1nc(-c2ccc(Cl)nc2)nc2c1CN(C(=O)c1ncn3ccccc13)CC2 | cell-free assay | competition with immobilised ligand | 0.1 µM | 81% |
| COc1cc(C(=O)N2CCC(N3CCN(C)CC3)CC2)ccc1Nc1ncc2c(n1)N(C)c1ccccc1C(=O)N2C | binding | competition with immobilised ligand | 10 µM | 1.2% |
| F[C@@H]1CCN(c2nccc(-c3cnn4ncccc34)n2)C1 | binding |  | 1 µM | 91% |
| O=C(NCCCN1CCOCC1)c1ccc(Nc2ncc(Cl)c(-c3ccc(Cl)s3)n2)cc1 | binding | competition with immobilised ligand | 1 µM | 12% |
| COc1cnc(Nc2cccc(S(N)(=O)=O)c2)nc1N1CCN(c2ccccc2)C(=O)C1 | binding | competition with immobilised ligand | 1 µM | 80% |
| Cc1cnn2ncc(-c3ccnc(N(C)C)n3)c2c1 | binding |  | 1 µM | 99% |
| C=CC(=O)N1CCC(C(=O)NCC(=O)N2CCN(c3nc(-c4cnc(N)nc4C(F)F)nc(N4CCOCC4)n3)CC2)CC1 | binding | competition with immobilised ligand | 1 µM | 96% |
| C[C@H]1CCN(c2nccc(-c3cnn4ncccc34)n2)C1 | binding |  | 1 µM | 91% |
| CN(C(=O)c1ccccc1)c1cc(N(C)c2ccc3c(c2)CCc2ccc(C(=O)NCCN4CCOCC4)cc2C3=O)ccc1F | cell-free assay | competition with immobilised ligand | 1 µM | 100% |
| O=C(Nc1c[nH]nc1C(=O)NC1CCNCC1)c1cc(F)cc(F)c1 | binding | competition with immobilised ligand | 1 µM | 100% |
| O=C(c1ccc(Nc2nccc(-c3cc4ccccc4s3)n2)cc1)N1CCC(N2CCCC2)CC1 | binding | competition with immobilised ligand | 1 µM | 33% |
| COc1cc(-c2cn(C3CCc4ccccc4N(CC(F)(F)F)C3=O)nn2)ccc1-n1ccc(C)n1 (stereo not shown) | cell-free assay | competition with immobilised ligand | 1 µM | 58% |
| CN(CCCC(F)(F)F)c1nccc(-c2cnn3ncccc23)n1 | binding |  | 1 µM | 90% |
| FC(F)(F)Oc1cccc(-c2cnc3ccc(-c4ccncc4)nn23)c1 | cell-free assay | competition with immobilised ligand | 5 µM | 91% |
| Nc1cnc(N2CCc3cc(S(=O)(=O)Nc4c(F)cc(Cl)cc4F)cc(N4CCCC4=O)c32)nc1 | cell-free assay | competition with immobilised ligand | 1 µM | 100% |
| C[C@@H]1CN(c2ccc3ncc(-c4ccc5[nH]nc(C6CC6)c5c4)n3n2)C[C@H](C)O1 | binding | competition with immobilised ligand | 0.5 µM | 85% |
| FC(F)(F)c1ccc2c(c1)nc(-c1cccnc1)n2C1CC1 | cell-free assay | competition with immobilised ligand | 1 µM | 98% |
| CC1CCCN1c1nccc(-c2cnn3ncccc23)n1 (stereo not shown) | binding |  | 1 µM | 87% |
| O=C(NS(=O)(=O)c1ccc(NCC2CCOCC2)c([N+](=O)[O-])c1)c1ccc(N2CCN(Cc3ccc(C(F)(F)F)cc3-c3ccc(Cl)cc3)CC2)cc1Oc1cnc2[nH]ccc2c1 | cell-free assay | competition with immobilised ligand | 1 µM | 96% |
| COc1ncc2cc3ccccc3nc2c1C#N | cell-free assay | competition with immobilised ligand | 5 µM | 100% |
| CS(=O)(=O)NCC[C@H](NC(=O)c1cncc2c1cnn2-c1ccc(F)cc1)c1ccnc(S(C)(=O)=O)c1 | cell-free assay | competition with immobilised ligand | 1 µM | 100% |
| N[C@H]1CCN(c2nccc(-c3cnn4ncccc34)n2)C1 | binding |  | 1 µM | 97% |
